Measurements taken from ChEMBL document CHEMBL3739340, “Synthesis and Evaluation of Novel Erlotinib-NSAID Conjugates as More Comprehensive Anticancer Agents” (ACS Med Chem Lett, 2015).

Columns and labels:
[1] = molecular target: Epidermal growth factor receptor (Homo sapiens, UniProt P00533); experiment: Inhibition of EGFR (unknown origin) using tyrosine 4 as substrate by fluorescence analysis
[2] = molecular target: T1, Prostaglandin G/H synthase 1 (Ovis aries, UniProt P05979); experiment: Inhibition of Ovine COX-1 preincubated for 15 mins by fluorescence analysis
T1 sequence (P05979 whole entry): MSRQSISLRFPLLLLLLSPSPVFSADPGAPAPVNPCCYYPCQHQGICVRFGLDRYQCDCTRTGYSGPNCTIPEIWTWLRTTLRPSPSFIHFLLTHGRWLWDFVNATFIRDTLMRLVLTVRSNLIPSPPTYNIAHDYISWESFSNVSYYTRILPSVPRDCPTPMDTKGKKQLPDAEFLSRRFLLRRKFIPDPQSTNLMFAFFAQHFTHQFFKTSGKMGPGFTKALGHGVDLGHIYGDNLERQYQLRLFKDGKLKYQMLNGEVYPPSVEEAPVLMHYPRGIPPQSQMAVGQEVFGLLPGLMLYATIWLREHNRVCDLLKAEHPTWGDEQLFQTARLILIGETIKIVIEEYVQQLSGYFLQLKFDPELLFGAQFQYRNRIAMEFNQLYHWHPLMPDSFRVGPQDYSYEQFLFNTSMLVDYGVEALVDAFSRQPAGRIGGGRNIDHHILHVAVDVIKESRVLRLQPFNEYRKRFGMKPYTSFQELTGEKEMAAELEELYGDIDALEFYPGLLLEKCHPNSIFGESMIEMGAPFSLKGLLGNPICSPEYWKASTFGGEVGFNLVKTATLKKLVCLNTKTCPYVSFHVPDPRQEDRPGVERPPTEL

[3] = Antiproliferative activity against human HCC827 cells after 72 hrs by CCK-8 assay; type: functional, cell-based; details: HCC827, 72 h
A-431 = experiment: Antiproliferative activity against human A431 cells after 72 hrs by CCK-8 assay; type: functional, cell-based
[4] = Drug level in human HCC827 cells treated with 2-(4-(3-ethynylphenylamino)-6-(2-methoxyethoxy)quinazolin-7-yloxy)ethyl 2-(6-methoxynaphthalen-2-yl)propanoate by LC-MS/MS analysis; type: ADME, cell-based
Outline: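 Conjugate added to culture medium (containing active serum) and incubated with HCC827 tumor cells for up to 24 h. Samples taken over time to follow hydrolysis of the conjugate and release of the parent molecules.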

[5] = Homo sapiens, A-431, 72 h, read-out: IC50

Chain of Epidermal growth factor receptor (P00533 whole entry): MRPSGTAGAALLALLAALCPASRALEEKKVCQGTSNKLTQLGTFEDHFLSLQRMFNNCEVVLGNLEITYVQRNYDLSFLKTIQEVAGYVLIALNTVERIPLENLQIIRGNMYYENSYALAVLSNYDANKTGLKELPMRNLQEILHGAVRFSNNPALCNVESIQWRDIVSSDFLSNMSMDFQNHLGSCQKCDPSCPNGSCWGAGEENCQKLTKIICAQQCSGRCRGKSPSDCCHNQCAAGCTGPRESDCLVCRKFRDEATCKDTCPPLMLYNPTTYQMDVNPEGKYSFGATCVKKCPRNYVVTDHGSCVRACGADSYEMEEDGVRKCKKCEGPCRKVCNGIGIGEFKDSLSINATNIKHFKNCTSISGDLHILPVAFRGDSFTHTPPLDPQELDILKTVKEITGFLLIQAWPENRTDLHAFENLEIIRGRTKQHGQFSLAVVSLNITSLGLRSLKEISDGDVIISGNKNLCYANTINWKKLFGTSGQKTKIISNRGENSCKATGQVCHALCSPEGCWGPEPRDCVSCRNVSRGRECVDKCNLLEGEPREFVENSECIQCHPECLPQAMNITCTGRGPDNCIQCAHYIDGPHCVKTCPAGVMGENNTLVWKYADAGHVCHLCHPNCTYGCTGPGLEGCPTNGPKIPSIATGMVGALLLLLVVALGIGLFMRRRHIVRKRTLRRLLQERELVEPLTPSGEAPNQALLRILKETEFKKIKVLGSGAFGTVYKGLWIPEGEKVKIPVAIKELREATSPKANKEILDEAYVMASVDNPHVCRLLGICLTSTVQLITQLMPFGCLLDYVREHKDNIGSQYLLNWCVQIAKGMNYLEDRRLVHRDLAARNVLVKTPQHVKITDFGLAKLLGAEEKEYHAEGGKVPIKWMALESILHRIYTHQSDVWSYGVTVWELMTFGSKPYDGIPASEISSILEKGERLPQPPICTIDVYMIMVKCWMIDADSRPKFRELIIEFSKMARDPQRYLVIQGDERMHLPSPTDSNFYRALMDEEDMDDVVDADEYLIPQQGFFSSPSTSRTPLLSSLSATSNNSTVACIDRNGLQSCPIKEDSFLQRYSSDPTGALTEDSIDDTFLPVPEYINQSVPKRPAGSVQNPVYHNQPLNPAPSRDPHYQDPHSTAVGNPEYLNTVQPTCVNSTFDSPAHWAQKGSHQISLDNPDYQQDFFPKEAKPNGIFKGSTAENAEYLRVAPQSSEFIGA

| SMILES | IC50 [1] | IC50 [2] | IC50 (A-431; a-431) | IC50 (A-431; [5]) | Drug metabolism [4] | IC50 [3] |
| --- | --- | --- | --- | --- | --- | --- |
| C#Cc1cccc(Nc2ncnc3cc(OCCOC(=O)C(C)c4ccc(CC(C)C)cc4)c(OCCOC(=O)C(C)c4ccc(CC(C)C)cc4)cc23)c1 (stereo not drawn) | > 10 µM | > 10 µM | Not Active |  |  | 16.5 µM |
| CC1=C(CC(=O)O)c2cc(F)ccc2/C1=C\c1ccc([S+](C)[O-])cc1 (stereo not drawn) | > 10 µM | 16 µM |  |  |  |  |
| C#Cc1cccc(Nc2ncnc3cc(OCCOC)c(OCCOC(=O)C(C)c4cccc(C(=O)c5ccccc5)c4)cc23)c1 (stereo not drawn) |  |  |  | 1.7 µM |  | 0.3 µM |
| C#Cc1cccc(Nc2ncnc3cc(OCCOC)c(OCCOC(=O)C(C)c4ccc5cc(OC)ccc5c4)cc23)c1 (stereo not drawn) |  |  |  | 5 µM |  | 0.5 µM |
| C#Cc1cccc(Nc2ncnc3cc(OCCOC)c(OCCOC)cc23)c1 [ERLOTINIB] |  | > 10 µM |  |  |  |  |
| C#Cc1cccc(Nc2ncnc3cc(OCCOC)c(OCCOC(=O)C(C)c4ccc(CC(C)C)cc4)cc23)c1 (stereo not drawn) |  |  |  | > 10 µM |  | > 10 µM |
| C#Cc1cccc(Nc2ncnc3cc(OCCOC(=O)CC4=C(C)/C(=C/c5ccc([S+](C)[O-])cc5)c5ccc(F)cc54)c(OCCOC(=O)CC4=C(C)/C(=C/c5ccc([S+](C)[O-])cc5)c5ccc(F)cc54)cc23)c1 (stereo not drawn) | 0.027 µM | > 10 µM |  | > 10 µM |  | 3.5 µM |
| C#Cc1cccc(Nc2ncnc3cc(OCCO)c(OCCOC)cc23)c1 | 0.001 µM | > 10 µM |  | 1.27 µM | metabolite_detected | 0.014 µM |
| C#Cc1cccc(Nc2ncnc3cc(OCCOC(=O)CC4=C(C)/C(=C\c5ccc([S+](C)[O-])cc5)c5ccc(F)cc54)c(OCCOC)cc23)c1 (stereo not drawn) | 0.031 µM | > 10 µM |  | 5.4 µM |  | 0.3 µM |
| C#Cc1cccc(Nc2ncnc3cc(OCCOC(=O)C(C)c4ccc5cc(OC)ccc5c4)c(OCCOC(=O)C(C)c4ccc5cc(OC)ccc5c4)cc23)c1 (stereo not drawn) | 0.39 µM | > 10 µM | Not Active |  |  | 2.3 µM |
| C#Cc1cccc(Nc2ncnc3cc(OCCOC(=O)C(C)c4cccc(C(=O)c5ccccc5)c4)c(OCCOC(=O)C(C)c4cccc(C(=O)c5ccccc5)c4)cc23)c1 (stereo not drawn) |  |  |  | > 10 µM |  | 2.1 µM |
| C#Cc1cccc(Nc2ncnc3cc(OCCOC(=O)c4ccc(C(=O)Nc5ccc6c(c5)C(C)(C)CCC6(C)C)cc4)c(OCCOC(=O)c4ccc(C(=O)Nc5ccc6c(c5)C(C)(C)CCC6(C)C)cc4)cc23)c1 | 0.88 µM | > 10 µM | Not Active |  |  | > 10 µM |
| C#Cc1cccc(Nc2ncnc3cc(OCCOC)c(OCCOC(=O)Cc4c(C)n(C(=O)c5ccc(Cl)cc5)c5ccc(OC)cc45)cc23)c1 |  |  |  | > 10 µM |  | 1.2 µM |
| C#Cc1cccc(Nc2ncnc3cc(OCCOC(=O)Cc4c(C)n(C(=O)c5ccc(Cl)cc5)c5ccc(OC)cc45)c(OCCOC)cc23)c1 | 0.027 µM | 11.3 µM |  | > 10 µM |  | 0.9 µM |
| C#Cc1cccc(Nc2ncnc3cc(OCCOC(=O)C(C)c4ccc(CC(C)C)cc4)c(OCCOC)cc23)c1 (stereo not drawn) | 0.009 µM | 44.7 µM |  | 2.2 µM |  | 0.4 µM |
| C#Cc1cccc(Nc2ncnc3cc(OCCOC(=O)Cc4c(C)n(C(=O)c5ccc(Cl)cc5)c5ccc(OC)cc45)c(OCCOC(=O)Cc4c(C)n(C(=O)c5ccc(Cl)cc5)c5ccc(OC)cc45)cc23)c1 | 0.033 µM | 31.4 µM |  | > 10 µM |  | 1.6 µM |
| C#Cc1cccc(Nc2ncnc3cc(OCCOC)c(OCCOC(=O)CC4=C(C)/C(=C\c5ccc([S+](C)[O-])cc5)c5ccc(F)cc54)cc23)c1 (stereo not drawn) |  |  |  | 4.8 µM |  | 0.4 µM |
| C#Cc1cccc(Nc2ncnc3cc(OCCOC(=O)c4ccc(C(=O)Nc5ccc6c(c5)C(C)(C)CCC6(C)C)cc4)c(OCCOC)cc23)c1 | 0.032 µM | > 10 µM |  | > 10 µM |  | 0.2 µM |

The next lines start with results.

| IC50 [1] | IC50 [2] | IC50 (A-431; a-431) | IC50 (A-431; [5]) | Drug metabolism [4] | SMILES | IC50 [3] |
| --- | --- | --- | --- | --- | --- | --- |
|  |  |  | > 10 µM |  | C#Cc1cccc(Nc2ncnc3cc(OCCOC)c(OCCOC(=O)c4ccccc4OC(C)=O)cc23)c1 | 0.1 µM |
| > 10 µM | 0.067 µM |  |  |  | CC(C(=O)O)c1cccc(C(=O)c2ccccc2)c1 (stereo not drawn) [KETOPROFEN] |  |
| 0.005 µM | > 10 µM |  | 1.8 µM |  | C#Cc1cccc(Nc2ncnc3cc(OCCOC(=O)c4ccccc4OC(C)=O)c(OCCOC)cc23)c1 | 0.1 µM |
| > 10 µM |  |  |  |  | CC(C)Cc1ccc(C(C)C(=O)O)cc1 (stereo not drawn) [IBUPROFEN] |  |
| > 10 µM |  |  |  | metabolite_detected | COc1ccc2cc(C(C)C(=O)O)ccc2c1 (racemic) |  |
| > 10 µM |  |  |  |  | CC(=O)Oc1ccccc1C(=O)O [ASPIRIN] |  |
| > 10 µM |  |  |  |  | COc1ccc2c(c1)c(CC(=O)O)c(C)n2C(=O)c1ccc(Cl)cc1 [INDOMETHACIN] |  |
| 0.034 µM | 39.6 µM |  | > 10 µM |  | C#Cc1cccc(Nc2ncnc3cc(OCCOC(=O)c4ccccc4OC(C)=O)c(OCCOC(=O)c4ccccc4OC(C)=O)cc23)c1 | 0.9 µM |
